Test system: U2OS
Assay: Multiplex assay against U2OS
Format: toxicity, cell-based
Conditions: human
Method in brief: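 Tubulin, mitochondrial-mass and membrane-permeability phenotypes are per cents of healthy-nucleus cells. Cells were gated by CellPathfinder machine learning into Hoechst high-intensity objects or normal cells, normal cells into healthy, pyknosed or fragmented nuclei, and pyknosed cells into mitotic or apoptotic. Before that, live cells stained at seeding with Hoechst33342, BioTracker Green Microtubule Cytoskeleton Dye, MitoTracker Red and Annexin V Alexa Fluor 680 were imaged on a CQ1 microscope at 37°C and 5% CO2 after compound addition.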

[1] = 12 h, 1 µM, compound concentration 1 uM, replicate 1
[2] = 12 h, 1 µM, compound concentration 1 uM, replicate 2
[3] = 12 h, 10 µM, compound concentration 10 uM, replicate 1
[4] = 12 h, 10 µM, compound concentration 10 uM, replicate 2
[5] = 24 h, 1 µM, compound concentration 1 uM, replicate 1
[6] = 24 h, 1 µM, compound concentration 1 uM, replicate 2
[7] = 24 h, 10 µM, compound concentration 10 uM, replicate 1
[8] = 24 h, 10 µM, compound concentration 10 uM, replicate 2
[9] = 48 h, 1 µM, compound concentration 1 uM, replicate 1
[10] = 48 h, 1 µM, compound concentration 1 uM, replicate 2
[11] = 48 h, 10 µM, compound concentration 10 uM, replicate 1
[12] = 48 h, 10 µM, compound concentration 10 uM, replicate 2

Compound: Cc1cc(-c2ccc3c(c2)CC[C@H]3N2CC3(CCN(C(=O)Cc4cn5cc(C)sc5n4)CC3)C2)ncn1 [PF-5190457]
- Population Apoptotic (%) [1]: 82%
- Population Fragmented Nuclei (%) [1]: 24%
- Population Healthy Nuclei (%) [1]: 65%
- Population Hoechst High Intensity Objects (%) [1]: 1%
- Population Membrane Permeable-Phenotype (%) [1]: 7%
- Population Mitochondria Different-Phenotype (%) [1]: 3%
- Population Mitotic Cells (%) [1]: 17%
- Population Normal (%) [1]: 98%
- Population Pyknosed Nuclei (%) [1]: 9%
- Population Tubulin-Different-Phenotype (%) [1]: 4%
- Total Cell Count [1]: 239
- Population Apoptotic (%) [2]: 63%
- Population Fragmented Nuclei (%) [2]: 21%
- Population Healthy Nuclei (%) [2]: 66%
- Population Hoechst High Intensity Objects (%) [2]: 0%
- Population Membrane Permeable-Phenotype (%) [2]: 4%
- Population Mitotic Cells (%) [2]: 36%
- Population Normal (%) [2]: 100%
- Population Pyknosed Nuclei (%) [2]: 11%
- Population Tubulin-Different-Phenotype (%) [2]: 3%
- Total Cell Count [2]: 93
- Population Apoptotic (%) [3]: 61%
- Population Fragmented Nuclei (%) [3]: 18%
- Population Healthy Nuclei (%) [3]: 66%
- Population Hoechst High Intensity Objects (%) [3]: 2%
- Population Membrane Permeable-Phenotype (%) [3]: 7%
- Population Mitochondria Different-Phenotype (%) [3]: 5%
- Population Mitotic Cells (%) [3]: 38%
- Population Normal (%) [3]: 97%
- Population Pyknosed Nuclei (%) [3]: 14%
- Population Tubulin-Different-Phenotype (%) [3]: 5%
- Total Cell Count [3]: 238
- Population Apoptotic (%) [4]: 71%
- Population Fragmented Nuclei (%) [4]: 14%
- Population Healthy Nuclei (%) [4]: 74%
- Population Hoechst High Intensity Objects (%) [4]: 1%
- Population Membrane Permeable-Phenotype (%) [4]: 8%
- Population Mitochondria Different-Phenotype (%) [4]: 10%
- Population Mitotic Cells (%) [4]: 28%
- Population Normal (%) [4]: 98%
- Population Pyknosed Nuclei (%) [4]: 11%
- Population Tubulin-Different-Phenotype (%) [4]: 6%
- Total Cell Count [4]: 126
- Population Apoptotic (%) [5]: 69%
- Population Fragmented Nuclei (%) [5]: 25%
- Population Healthy Nuclei (%) [5]: 66%
- Population Hoechst High Intensity Objects (%) [5]: 1%
- Population Membrane Permeable-Phenotype (%) [5]: 8%
- Population Mitochondria Different-Phenotype (%) [5]: 3%
- Population Mitotic Cells (%) [5]: 30%
- Population Normal (%) [5]: 98%
- Population Pyknosed Nuclei (%) [5]: 8%
- Population Tubulin-Different-Phenotype (%) [5]: 5%
- Total Cell Count [5]: 282
- Population Apoptotic (%) [6]: 33%
- Population Fragmented Nuclei (%) [6]: 21%
- Population Healthy Nuclei (%) [6]: 76%
- Population Hoechst High Intensity Objects (%) [6]: 0%
- Population Membrane Permeable-Phenotype (%) [6]: 6%
- Population Mitochondria Different-Phenotype (%) [6]: 1%
- Population Mitotic Cells (%) [6]: 66%
- Population Normal (%) [6]: 99%
- Population Pyknosed Nuclei (%) [6]: 2%
- Population Tubulin-Different-Phenotype (%) [6]: 2%
- Total Cell Count [6]: 126
- Population Apoptotic (%) [7]: 67%
- Population Fragmented Nuclei (%) [7]: 18%
- Population Healthy Nuclei (%) [7]: 72%
- Population Hoechst High Intensity Objects (%) [7]: 2%
- Population Membrane Permeable-Phenotype (%) [7]: 3%
- Population Mitochondria Different-Phenotype (%) [7]: 0%
- Population Mitotic Cells (%) [7]: 32%
- Population Normal (%) [7]: 97%
- Population Pyknosed Nuclei (%) [7]: 9%
- Population Tubulin-Different-Phenotype (%) [7]: 1%
- Total Cell Count [7]: 295
- Population Apoptotic (%) [8]: 84%
- Population Healthy Nuclei (%) [8]: 69%
- Population Hoechst High Intensity Objects (%) [8]: 1%
- Population Membrane Permeable-Phenotype (%) [8]: 11%
- Population Mitochondria Different-Phenotype (%) [8]: 8%
- Population Mitotic Cells (%) [8]: 15%
- Population Normal (%) [8]: 98%
- Population Pyknosed Nuclei (%) [8]: 12%
- Population Tubulin-Different-Phenotype (%) [8]: 4%
- Total Cell Count [8]: 154
- Population Apoptotic (%) [9]: 84%
- Population Fragmented Nuclei (%) [9]: 20%
- Population Healthy Nuclei (%) [9]: 71%
- Population Hoechst High Intensity Objects (%) [9]: 0%
- Population Membrane Permeable-Phenotype (%) [9]: 7%
- Population Mitochondria Different-Phenotype (%) [9]: 4%
- Population Mitotic Cells (%) [9]: 15%
- Population Normal (%) [9]: 99%
- Population Pyknosed Nuclei (%) [9]: 8%
- Population Tubulin-Different-Phenotype (%) [9]: 4%
- Total Cell Count [9]: 402
- Population Apoptotic (%) [10]: 66%
- Population Fragmented Nuclei (%) [10]: 16%
- Population Healthy Nuclei (%) [10]: 78%
- Population Hoechst High Intensity Objects (%) [10]: 2%
- Population Membrane Permeable-Phenotype (%) [10]: 4%
- Population Mitochondria Different-Phenotype (%) [10]: 2%
- Population Mitotic Cells (%) [10]: 33%
- Population Normal (%) [10]: 97%
- Population Pyknosed Nuclei (%) [10]: 5%
- Population Tubulin-Different-Phenotype (%) [10]: 2%
- Total Cell Count [10]: 184
- Population Apoptotic (%) [11]: 74%
- Population Fragmented Nuclei (%) [11]: 16%
- Population Healthy Nuclei (%) [11]: 71%
- Population Hoechst High Intensity Objects (%) [11]: 3%
- Population Membrane Permeable-Phenotype (%) [11]: 5%
- Population Mitochondria Different-Phenotype (%) [11]: 2%
- Population Mitotic Cells (%) [11]: 25%
- Population Normal (%) [11]: 96%
- Population Pyknosed Nuclei (%) [11]: 12%
- Population Tubulin-Different-Phenotype (%) [11]: 3%
- Total Cell Count [11]: 389
- Population Apoptotic (%) [12]: 76%
- Population Fragmented Nuclei (%) [12]: 18%
- Population Membrane Permeable-Phenotype (%) [12]: 11%
- Population Mitochondria Different-Phenotype (%) [12]: 6%
- Population Mitotic Cells (%) [12]: 23%
- Population Pyknosed Nuclei (%) [12]: 10%
- Population Tubulin-Different-Phenotype (%) [12]: 4%
- Total Cell Count [12]: 217
